Active and inactive are the calls of the source.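 How the source made its calls, unless noted: active means GFP response above 150% of the DMSO level; inconclusive means fewer than 70 events counted for a yeast strain; inactive means the rest.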

The nature of assay [1]: hit retest on RPL19A-GFP reporter strain – cell-based, S. cerevisiae, flow cytometry, cherry picks, mother/daughter gates, confirmation (AID 2270;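 active means GFP response below 50% of the DMSO control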). As to conditions: 3 h, at 10 µM, stronger effect = lower value, 100 = same GFP as DMSO wells.
The nature of assay [2]: yeast TOR pathway reporter LAP4-GFP change – cell-based, cherry picks, flow cytometry, mother/daughter gates, confirmation (AID 2271;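 active means GFP response above 150% of the DMSO control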;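 further: ratio of sample to DMSO plate mean so 100% equals DMSO level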). As to conditions: S. cerevisiae LAP4-GFP strain, 3 h, at 10 µM, stronger effect = higher value, 100 means same as DMSO control. In short, it runs like this: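 Test system: GFP-fusion yeast strain / Amount: 0.2 OD600 cells / Buffer or medium: SC medium / Dosing: 10 µM single dose / Incubation: compound exposure 3 h at 30 °C, end-over-end rotation / Detection: HT flow cytometry, GFP fluorescence channel / Evaluation: median GFP fluorescence as percent of plate-mean DMSO wells / Control set: DMSO-only negative wells, rapamycin 400 ng/mL positive wells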

The nature of assay [3]: TOR pathway reporter MEP2-GFP, retest of hits – S. cerevisiae, flow cytometry GFP, cherry picks, confirmation (AID 2272;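 active means GFP response above 150% of the DMSO control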;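 further: ratio of well signal to plate DMSO mean so 100% equals DMSO level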). The following applies: S. cerevisiae MEP2-GFP strain, 3 h, at 10 µM, stronger effect = higher value.
The nature of assay [4]: yeast AGP1-GFP fluorescence change, single-dose – cell-based, flow cytometry, S. cerevisiae, cherry picks, confirmation (AID 2273).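 Further: median GFP channel fluorescence over the whole cell population gate.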 As to conditions: S. cerevisiae AGP1-GFP strain, 3 h, at 10 µM.
The nature of assay [5]: TOR pathway CIT2 reporter hit retest – S. cerevisiae, GFP fusion, cherry picks, mother/daughter gates, confirmation (AID 2274). The following applies: S. cerevisiae CIT2-GFP strain, flow cytometry, 3 h, at 10 µM, stronger effect = higher value.
[6] abbreviates: measured here: daughter cell gate.
Setting [7] is: measured here: mother cell gate.
Setting [8] is: measured here: daughter cell gate response.
Setting [9] is: measured here: mother cell gate response.

On to `O=C(NN1C(=O)/C(=C\c2ccc(O)c([N+](=O)[O-])c2)SC1=S)c1ccccc1Cl`, for which the GFP response vs DMSO was 97.4% (inactive) in assay [1], 95.9% in assay [1] (setting [6]), 95.8% in assay [1] (setting [7]) and 123% (inactive) in assay [3]. Further, the figures for the GFP response relative to DMSO in assay [2], in assay [2] (setting [8]) and in assay [2] (setting [9]) were 126% (inactive), 106% and 129%, respectively. Also, the GFP response, % of DMSO in assay [4] was 69.8% (inactive); in assay [5] it was 107% (inactive); in assay [5] (setting [6]) it was 99.1%; in assay [5] (setting [7]) it was 106%.
Regarding `Cc1ccc(C(=O)O/N=C(\N)Cc2cccs2)c(Cl)c1`, the GFP response vs DMSO is 104% (inactive) in assay [1], 102% in assay [1] (setting [6]), 99.3% in assay [1] (setting [7]) and 105% (inactive) in assay [3]. Further, the GFP response relative to DMSO in assay [2] is 125% (inactive); in assay [2] (setting [8]), 114%; in assay [2] (setting [9]) it was 123%. For the same compound, the GFP response, % of DMSO is 70.7% (inactive) in assay [4], 129% (inactive) in assay [5], 117% in assay [5] (setting [6]) and 129% in assay [5] (setting [7]).
For the compound `CCN(Cc1ccccc1)S(=O)(=O)c1ccc(C(=O)Nc2nnc(-c3ccccc3OC)o2)cc1`, the GFP response vs DMSO in assay [1] was 98.4% (inactive); in assay [1] (setting [6]), 98.6%; in assay [1] (setting [7]) it was 98.4%; in assay [3], 102% (inactive). Further, the GFP response relative to DMSO in assay [2] is 94.1% (inactive); in assay [2] (setting [8]) it was 92.8%; in assay [2] (setting [9]), 94%. The GFP response, % of DMSO in assay [4] is 96.4% (inactive); in assay [5], 98.3% (inactive); in assay [5] (setting [6]) it was 97.2%; in assay [5] (setting [7]), 99.7%.
In the case of `CCOC(=O)CNc1c(-c2ccccc2)nc2ccc(Cl)cn12`, the GFP response vs DMSO in assay [1] is 96% (inactive); in assay [1] (setting [6]) it was 97.8%; in assay [1] (setting [7]) it was 96.4%; in assay [3] it was 97.5% (inactive). Moreover, the GFP response relative to DMSO in assay [2] was 109% (inactive); in assay [2] (setting [8]) it was 105%; in assay [2] (setting [9]), 114%. Moreover, the GFP response, % of DMSO was 98% (inactive) in assay [4], 95% (inactive) in assay [5], 98.3% in assay [5] (setting [6]) and 93.3% in assay [5] (setting [7]).
As to `Cc1ccc(NC(=S)N2CCSC2c2cccs2)cc1` (stereo not drawn), the GFP response vs DMSO in assay [1] was 98.5% (inactive); in assay [1] (setting [6]), 98.1%; in assay [1] (setting [7]) it was 97.8%; in assay [3] it was 108% (inactive). Further, the GFP response relative to DMSO in assay [2] was 97.7% (inactive); in assay [2] (setting [8]), 99%; in assay [2] (setting [9]), 97.4%. Besides, the GFP response, % of DMSO is 101% (inactive) in assay [4], 103% (inactive) in assay [5], 99.3% in assay [5] (setting [6]) and 103% in assay [5] (setting [7]).
Take `COc1cc(NC(=O)c2cccc([N+](=O)[O-])c2)ccc1NC(=O)c1cc2ccccc2o1`: the GFP response vs DMSO is 98% (inactive) in assay [1], 99.9% in assay [1] (setting [6]), 97.8% in assay [1] (setting [7]) and 101% (inactive) in assay [3]. In addition, the figures for the GFP response relative to DMSO in assay [2], in assay [2] (setting [8]) and in assay [2] (setting [9]) were 94.9% (inactive), 98.2% and 95.1%, respectively. Also, the GFP response, % of DMSO was 100% (inactive) in assay [4], 107% (inactive) in assay [5], 105% in assay [5] (setting [6]) and 108% in assay [5] (setting [7]).
Take `COc1ccccc1C(=O)N1CCN(c2cccc(Cl)c2)CC1`: the GFP response vs DMSO in assay [1] was 97.2% (inactive); in assay [1] (setting [6]) it was 98.9%; in assay [1] (setting [7]), 95.8%; in assay [3] it was 100% (inactive). The GFP response relative to DMSO was 102% (inactive) in assay [2], 102% in assay [2] (setting [8]) and 99.3% in assay [2] (setting [9]). The GFP response, % of DMSO in assay [4] is 95.6% (inactive); in assay [5], 96.9% (inactive); in assay [5] (setting [6]) it was 99.1%; in assay [5] (setting [7]) it was 95%.
`O=C(OCn1ncc(Br)c(Br)c1=O)c1ccc(F)cc1`: the GFP response vs DMSO was 99.7% (inactive) in assay [1], 99.8% in assay [1] (setting [6]), 94.8% in assay [1] (setting [7]) and 116% (inactive) in assay [3]. For the same compound, the GFP response relative to DMSO was 210% (active) in assay [2], 183% in assay [2] (setting [8]) and 203% in assay [2] (setting [9]). Further, the GFP response, % of DMSO in assay [4] is 106% (inactive); in assay [5], 99.3% (inactive); in assay [5] (setting [6]) it was 108%; in assay [5] (setting [7]) it was 92.1%.
For the compound `O=C(O)CCCn1nc(-c2ccccc2)c2ccccc21`, the GFP response vs DMSO is 99% (inactive) in assay [1], 98.4% in assay [1] (setting [6]), 100% in assay [1] (setting [7]) and 103% (inactive) in assay [3]. For the same compound, the results for the GFP response relative to DMSO in assay [2], in assay [2] (setting [8]) and in assay [2] (setting [9]) were 112% (inactive), 112% and 111%, respectively. The GFP response, % of DMSO in assay [4] was 101% (inactive); in assay [5], 103% (inactive); in assay [5] (setting [6]), 106%; in assay [5] (setting [7]), 96.8%.
As to `CCCN(c1ccccc1F)S(=O)(=O)c1cc(-c2cc(C)no2)ccc1OC`, the GFP response vs DMSO was 95.6% (inactive) in assay [1], 95.6% in assay [1] (setting [6]), 96.1% in assay [1] (setting [7]) and 102% (inactive) in assay [3]. The values for the GFP response relative to DMSO in assay [2], in assay [2] (setting [8]) and in assay [2] (setting [9]) were 97.9% (inactive), 96% and 98.3%, respectively. Further, the GFP response, % of DMSO in assay [4] is 95.6% (inactive); in assay [5], 95.5% (inactive); in assay [5] (setting [6]) it was 95.4%; in assay [5] (setting [7]) it was 95%.
With `Oc1ccc(-c2nc3ccccn3c2NCc2ccco2)cc1`, the GFP response vs DMSO in assay [1] was 96.8% (inactive); in assay [1] (setting [6]) it was 98.4%; in assay [1] (setting [7]), 97.1%; in assay [3] it was 102% (inactive). The GFP response relative to DMSO in assay [2] is 101% (inactive); in assay [2] (setting [8]) it was 99.2%; in assay [2] (setting [9]), 99.3%. In addition, the GFP response, % of DMSO in assay [4] is 96.2% (inactive); in assay [5], 103% (inactive); in assay [5] (setting [6]) it was 105%; in assay [5] (setting [7]), 101%.
As for `Cc1onc(-c2ccccc2)c1C(=O)N1CCC(C)CC1`, the GFP response vs DMSO in assay [1] is 92% (inactive); in assay [1] (setting [6]), 93.4%; in assay [1] (setting [7]), 91.6%; in assay [3], 118% (inactive). For the same compound, the values for the GFP response relative to DMSO in assay [2], in assay [2] (setting [8]) and in assay [2] (setting [9]) were 103% (inactive), 102% and 103%, respectively. The GFP response, % of DMSO is 102% (inactive) in assay [4], 108% (inactive) in assay [5], 105% in assay [5] (setting [6]) and 107% in assay [5] (setting [7]).
Turning to `Brc1ccc2c(c1)OCCOCCOc1cc(Br)ccc1OCCOCCOCCO2`, the GFP response vs DMSO in assay [1] was 99% (inactive); in assay [1] (setting [6]), 98.4%; in assay [1] (setting [7]), 96.9%; in assay [3], 111% (inactive). In addition, the results for the GFP response relative to DMSO in assay [2], in assay [2] (setting [8]) and in assay [2] (setting [9]) were 126% (inactive), 123% and 126%, respectively. Also, the GFP response, % of DMSO is 92.7% (inactive) in assay [4], 96.9% (inactive) in assay [5], 97.2% in assay [5] (setting [6]) and 93.8% in assay [5] (setting [7]).

The values above are taken from PubChem BioAssay.
